The results in this text go back to ChEMBL document CHEMBL2203165, “Glycolysis inhibitor screening identifies the bis-geranylacylphloroglucinol protonophore moronone from Moronobea coccinea” (2012).

Active and inactive are the calls of the source. The rule behind the calls is not given here.

In experiment [1] the test system is MDA-MB-231. In words: Effect on lactate production in human MDA-MB-231 cells at […] measured per ug of cellular protein after 48 hrs by enzyme based assay (reference value: 40.5 +/- 6 nmol/ug of cellular protein). It counts as functional.
In experiment [2] the test system is MDA-MB-231. In words: Effect on lactate production in human MDA-MB-231 cells at […] measured per ug of cellular protein after 24 hrs by enzyme based assay (reference value: 23.6 +/- 2 nmol/ug of cellular protein). It counts as functional.
Experiment [3] relates to MDA-MB-231. In words: Increase in cellular glucose consumption in human MDA-MB-231 cells at […] measured per ug of cellular protein after 48 hrs by enzyme based assay (reference value: 43 +/- 8.4 nmol/ug of cellular protein). It counts as functional.
Experiment [4] has as its system MDA-MB-231. In words: Increase in cellular glucose consumption in human MDA-MB-231 cells at […] measured per ug of cellular protein after 24 hrs by enzyme based assay (reference value: 17.2 +/- 2 nmol/ug of cellular protein). It counts as functional.
The subject of experiment [5] is MDA-MB-231. The experiment in a line: Inhibition of cell viability of human MDA-MB-231 cells at 3 mM after 48 hrs by sulforhodamine B method in presence of 1 uM F1F0-ATPase inhibitor oligomycin. It counts as functional, cell-based.
For experiment [6], the system named is MDA-MB-231. The experiment in a line: Inhibition of cell viability of human MDA-MB-231 cells at 3 mM after 48 hrs by sulforhodamine B method in presence of 1 uM mitochondrial ETC complex III inhibitor antimycin A. It counts as functional, cell-based.
The test system of experiment [7] is MDA-MB-231. The experiment in a line: Inhibition of cell viability of human MDA-MB-231 cells at 30 mM after 48 hrs by sulforhodamine B method. It counts as functional, cell-based. The procedure, abridged: (§1)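 MDA-MB-231 cells are plated at 3×10^4 per well in RPMI 1640 with 10% FBS. After 24 h, compound diluted in serum-free medium is added, with DMSO below 0.5%. Cells are incubated 48 h at 37 °C and viability is read by sulforhodamine B as % inhibition of untreated control. Concentration-response runs are in half-log steps.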

The test system of experiment [8] is MDA-MB-231. In words: Inhibition of cell viability of human MDA-MB-231 cells at 3 mM after 48 hrs by sulforhodamine B method. Particulars: MDA-MB-231, 48 h. It counts as functional. The procedure, abridged: as §1
The test system of experiment [9] is MDA-MB-231. In words: Inhibition of cell viability of human MDA-MB-231 cells at 10 mM after 48 hrs by sulforhodamine B method. It counts as functional, cell-based. The procedure, abridged: as §1
For experiment [10], the system named is MDA-MB-231. In words: Inhibition of cell viability of human MDA-MB-231 cells at 1 mM after 48 hrs by sulforhodamine B method. It counts as functional. Particulars: MDA-MB-231, 48 h. The procedure, abridged:
as §1

In experiment [11] the test system is T47D. In words: Decrease in mitochondrial membrane potential in human T47D cells assessed as decline in respiration rate at 3 uM after 48 hrs. It counts as functional, cell-based. The procedure, abridged: (§2)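 Oxygen consumption of intact MDA-MB-231 or T47D cells measured with a Clark-type electrode, no FBS present; compound tested at 0.1, 0.3, 1 and 3 μM; rate normalized to untreated control. Average + standard deviation from three independent experiments (n = 3).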

Experiment [12] has as its system T47D. The experiment in a line: Decrease in mitochondrial membrane potential in human T47D cells assessed as decline in respiration rate at 1 uM after 48 hrs. It counts as functional, cell-based. Put shortly: as §2
In experiment [13] the test system is MDA-MB-231. In words: Decrease in mitochondrial membrane potential in human MDA-MB-231 cells assessed as decline in respiration rate at 1 uM after 48 hrs. It counts as functional, cell-based. The procedure, abridged: as §2
Experiment [14] concerns MDA-MB-231. In words: Stimulation of oligomycin-induced state 4 respiration in human MDA-MB-231 cells at 1 uM. It counts as functional, cell-based. The procedure, abridged:
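Oligomycin (1 μM) added to MDA-MB-231 cells in a Clark-type electrode chamber to initiate state 4 respiration. Compound (1 μM) then added and oxygen consumption followed. Rate normalized to untreated control.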

Experiment [15] relates to MDA-MB-231. The experiment in a line: Increase in cellular respiration in human MDA-MB-231 cells assessed as increase in oxygen consumption at 0.1 to 1 uM after 48 hrs. It counts as functional, cell-based. Put shortly: as §2
For experiment [16], the system named is MDA-MB-231. The experiment in a line: Decrease in mitochondrial membrane potential in human MDA-MB-231 cells assessed as decline in respiration rate at 3 uM after 48 hrs. It counts as functional, cell-based. Put shortly:
as §2

The test system of experiment [17] is MDA-MB-231. The experiment in a line: Effect on lactate production in human MDA-MB-231 cells at 10 uM measured per ug of cellular protein after 48 hrs by enzyme based assay (reference value: 40.5 +/- 6 nmol/ug of cellular protein). It counts as functional.
The subject of experiment [18] is MDA-MB-231. The experiment in a line: Effect on lactate production in human MDA-MB-231 cells at 3 uM measured per ug of cellular protein after 48 hrs by enzyme based assay (reference value: 40.5 +/- 6 nmol/ug of cellular protein). It counts as functional.
Experiment [19] deals with MDA-MB-231. The experiment in a line: Effect on lactate production in human MDA-MB-231 cells at 1 uM measured per ug of cellular protein after 48 hrs by enzyme based assay (reference value: 40.5 +/- 6 nmol/ug of cellular protein). It counts as functional.
Experiment [20] concerns MDA-MB-231. The experiment in a line: Effect on lactate production in human MDA-MB-231 cells at 10 uM measured per ug of cellular protein after 24 hrs by enzyme based assay (reference value: 23.6 +/- 2 nmol/ug of cellular protein). It counts as functional.
Experiment [21] relates to MDA-MB-231. The experiment in a line: Effect on lactate production in human MDA-MB-231 cells at 3 uM measured per ug of cellular protein after 24 hrs by enzyme based assay (reference value: 23.6 +/- 2 nmol/ug of cellular protein). It counts as functional.
Experiment [22] relates to MDA-MB-231. In words: Effect on lactate production in human MDA-MB-231 cells at 1 uM measured per ug of cellular protein after 24 hrs by enzyme based assay (reference value: 23.6 +/- 2 nmol/ug of cellular protein). It counts as functional.
In experiment [23] the test system is MDA-MB-231. In words: Increase in cellular glucose consumption in human MDA-MB-231 cells at 10 uM measured per ug of cellular protein after 48 hrs by enzyme based assay (reference value: 43 +/- 8.4 nmol/ug of cellular protein). It counts as functional.
Experiment [24] relates to MDA-MB-231. The experiment in a line: Increase in cellular glucose consumption in human MDA-MB-231 cells at 3 uM measured per ug of cellular protein after 48 hrs by enzyme based assay (reference value: 43 +/- 8.4 nmol/ug of cellular protein). It counts as functional.
Experiment [25] concerns MDA-MB-231. In words: Increase in cellular glucose consumption in human MDA-MB-231 cells at 1 uM measured per ug of cellular protein after 48 hrs by enzyme based assay (reference value: 43 +/- 8.4 nmol/ug of cellular protein). It counts as functional.
Experiment [26] has as its system MDA-MB-231. The experiment in a line: Increase in cellular glucose consumption in human MDA-MB-231 cells at 10 uM measured per ug of cellular protein after 24 hrs by enzyme based assay (reference value: 17.2 +/- 2 nmol/ug of cellular protein). It counts as functional.
Experiment [27] concerns MDA-MB-231. In words: Increase in cellular glucose consumption in human MDA-MB-231 cells at 3 uM measured per ug of cellular protein after 24 hrs by enzyme based assay (reference value: 17.2 +/- 2 nmol/ug of cellular protein). It counts as functional.
In experiment [28] the test system is MDA-MB-231. In words: Increase in cellular glucose consumption in human MDA-MB-231 cells at 1 uM measured per ug of cellular protein after 24 hrs by enzyme based assay (reference value: 17.2 +/- 2 nmol/ug of cellular protein). It counts as functional.
Experiment [29] has as its system MDA-MB-231. In words: Cytotoxicity against human MDA-MB-231 cells assessed as inhibition of cell proliferation/viability at 30 uM in presence of 0.1 uM rotenone mitochondrial electron transport inhibitor. It counts as functional. Put shortly: (§3)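 MDA-MB-231 cells in RPMI 1640 with 10% FBS, plated 3×10^4/well; after 24 h, compound diluted in serum-free medium added with or without rotenone (0.1 μM final), DMSO <0.5%. 48 h at 37 °C; viability by sulforhodamine B; % inhibition of untreated control; two independent experiments each in triplicate (n = 6).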

Experiment [30] has as its system MDA-MB-231. The experiment in a line: Cytotoxicity against human MDA-MB-231 cells assessed as inhibition of cell proliferation/viability at 0.1 to 10 uM in presence of 0.1 uM rotenone mitochondrial electron transport inhibitor. It counts as functional, cell-based. The procedure, abridged: as §3
Experiment [31] deals with T47D. The experiment in a line: Increase in cellular respiration in human T47D cells assessed as increase in oxygen consumption at 0.1 to 1 uM after 48 hrs. It counts as functional, cell-based. The procedure, abridged: as §2
The subject of experiment [32] is MDA-MB-231. The experiment in a line: Effect on lactate production in human MDA-MB-231 cells at 0.1 uM measured per ug of cellular protein after 48 hrs by enzyme based assay (reference value: 40.5 +/- 6 nmol/ug of cellular protein). It counts as functional.
Experiment [33] deals with MDA-MB-231. In words: Effect on lactate production in human MDA-MB-231 cells at 0.1 uM measured per ug of cellular protein after 24 hrs by enzyme based assay (reference value: 23.6 +/- 2 nmol/ug of cellular protein). It counts as functional.
Experiment [34] has as its system MDA-MB-231. In words: Increase in cellular glucose consumption in human MDA-MB-231 cells at 0.1 uM measured per ug of cellular protein after 48 hrs by enzyme based assay (reference value: 43 +/- 8.4 nmol/ug of cellular protein). It counts as functional.
Experiment [35] relates to MDA-MB-231. In words: Increase in cellular glucose consumption in human MDA-MB-231 cells at 0.1 uM measured per ug of cellular protein after 24 hrs by enzyme based assay (reference value: 17.2 +/- 2 nmol/ug of cellular protein). It counts as functional.
Experiment [36] relates to MDA-MB-231. In words: Inhibition of cell viability of human MDA-MB-231 cells at 0.1 uM after 48 hrs by sulforhodamine B method. It counts as functional. The conditions noted are these: MDA-MB-231, 48 h. The procedure, abridged:
as §1

As to `OC[C@H]1O[C@@H](O)C[C@@H](O)[C@@H]1O`, the Activity with MDA-MB-231 [1] was 52.8 nmol; in the experiment with MDA-MB-231 [2], 26.3 nmol; in the experiment with MDA-MB-231 [3] it was 50.2 nmol; in the experiment on MDA-MB-231 [4], 22.5 nmol. The inhibition entry with MDA-MB-231 [5], in the experiment on MDA-MB-231 [6], in the experiment with MDA-MB-231 [7] and with MDA-MB-231 [9] was “Active” throughout. In the experiment on MDA-MB-231 [8], 3000 µM produced 8% inhibition. In the experiment on MDA-MB-231 [10], the inhibition at 1000 µM is 4%.
For `CC(C)=CCC/C(C)=C/CC1(C/C=C(\C)CCC=C(C)C)C(O)=CC(=O)C(C(=O)c2ccccc2)=C1O` (stereo unspecified) [MORONONE], the result with T47D [11], in the experiment on T47D [12], in the experiment on MDA-MB-231 [13], in the experiment with MDA-MB-231 [14], with MDA-MB-231 [15] and in the experiment with MDA-MB-231 [16] was Active. Besides, the outcome in the experiment on MDA-MB-231 [30] and with T47D [31] was Active. In addition, the Activity in the experiment on MDA-MB-231 [17] was 168.5 nmol; in the experiment on MDA-MB-231 [18] it was 67.3 nmol; in the experiment with MDA-MB-231 [19] it was 49.3 nmol; in the experiment with MDA-MB-231 [20] it was 59.5 nmol; in the experiment on MDA-MB-231 [21], 25.4 nmol; with MDA-MB-231 [22], 21.9 nmol. In addition, the Activity with MDA-MB-231 [23] turned out to be 168.4 nmol; with MDA-MB-231 [24] it was 73.4 nmol; with MDA-MB-231 [25], 44.7 nmol; with MDA-MB-231 [26] it was 45.8 nmol; with MDA-MB-231 [27] it was 25.9 nmol; in the experiment with MDA-MB-231 [28], 26.7 nmol. In addition, the “inhibition (INH)” value in the experiment with MDA-MB-231 [29] was found to be 68%.
As to `C=C(C)[C@H]1Cc2c(ccc3c2O[C@@H]2COc4cc(OC)c(OC)cc4[C@@H]2C3=O)O1` [ROTENONE], the Activity is 190.4 nmol in the experiment with MDA-MB-231 [32], 75.7 nmol in the experiment with MDA-MB-231 [33], 177.6 nmol in the experiment with MDA-MB-231 [34] and 37.5 nmol in the experiment on MDA-MB-231 [35]. Besides, the inhibition at 0.1 µM in the experiment with MDA-MB-231 [36] amounted to 7%.
